From PubChem BioAssay AID624067 (The Scripps Research Institute Molecular Screening Center, 2012)
“And” between values parts separate entries of the source, which are not always exact repeats. Equal entries are not always repeated.

Target: Insulin-degrading enzyme (Homo sapiens) (UniProt P14735)
Test: WT IDE enzyme inhibition, cell-free – biochemical, fluorescence polarization, run by assay provider, counter-screen for IDE inhibitor project, late-stage follow-up (AID 624067)
Settings: recombinant IDE, FAbetaB cleavage;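 active means IC50 at or below 10 µM; inactive means IC50 above 10 µM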
Outline: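 Material: recombinant WT human IDE. Input: IDE at 1 nM final, approximately EC80. Medium: HEPES pH 7.4, NaCl, MgCl2, 0.1% BSA. Compound dosing: 10 semi-log points, top 100 µM. Schedule: enzyme reaction at 22 °C. Measured by: fluorescence polarization (ex 485 nm, em 525 nm) after avidin/1,10-phenanthroline stop. Benchmarks: high control Ii1.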

Insulin-degrading enzyme (Homo sapiens), sequence (P14735 whole entry, looked up): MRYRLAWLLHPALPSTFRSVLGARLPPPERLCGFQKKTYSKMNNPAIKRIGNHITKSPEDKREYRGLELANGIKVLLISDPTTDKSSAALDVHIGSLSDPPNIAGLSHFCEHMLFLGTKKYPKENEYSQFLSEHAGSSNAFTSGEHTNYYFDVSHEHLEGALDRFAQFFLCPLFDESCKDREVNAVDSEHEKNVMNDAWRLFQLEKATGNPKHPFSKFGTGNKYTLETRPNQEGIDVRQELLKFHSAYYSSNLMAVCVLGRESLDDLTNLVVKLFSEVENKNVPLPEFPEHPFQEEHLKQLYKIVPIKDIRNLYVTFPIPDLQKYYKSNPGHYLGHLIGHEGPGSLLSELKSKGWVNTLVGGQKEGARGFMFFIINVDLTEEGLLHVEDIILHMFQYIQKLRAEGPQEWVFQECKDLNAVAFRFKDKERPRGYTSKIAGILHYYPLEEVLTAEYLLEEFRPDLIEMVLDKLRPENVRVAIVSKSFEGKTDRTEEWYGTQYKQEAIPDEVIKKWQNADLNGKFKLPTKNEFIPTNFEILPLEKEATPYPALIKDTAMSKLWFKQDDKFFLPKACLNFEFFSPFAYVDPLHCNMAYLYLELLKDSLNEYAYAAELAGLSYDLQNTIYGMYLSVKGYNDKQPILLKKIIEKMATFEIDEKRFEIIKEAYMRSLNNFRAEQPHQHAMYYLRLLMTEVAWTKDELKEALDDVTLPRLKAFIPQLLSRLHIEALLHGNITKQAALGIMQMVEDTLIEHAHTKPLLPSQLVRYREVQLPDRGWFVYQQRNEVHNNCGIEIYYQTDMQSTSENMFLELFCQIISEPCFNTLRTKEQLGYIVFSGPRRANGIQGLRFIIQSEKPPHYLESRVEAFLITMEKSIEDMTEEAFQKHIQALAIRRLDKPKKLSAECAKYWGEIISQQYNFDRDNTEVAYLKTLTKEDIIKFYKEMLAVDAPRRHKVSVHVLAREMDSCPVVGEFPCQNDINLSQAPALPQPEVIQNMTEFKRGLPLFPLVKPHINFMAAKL

Row | IC50 | SMILES
1 | 3.9 µM | Clc1cccc(-c2nnc(SCc3nc4ccccc4[nH]3)n2Cc2ccco2)c1
2 | 1.9 µM and > 33 µM (inactive) | COc1ccc(C(=O)N2CCN(C(=O)C3COc4ccccc4O3)CC2)cc1OC (stereo not given)
3 | 5.3 µM | O=C(Nc1cccc(C(F)(F)F)c1)c1csc(-c2ccncc2)n1
4 | 1.4 µM | O=c1c2ccccc2sn1-c1cc(S(=O)(=O)N2CCOCC2)ccc1N1CCOCC1
5 | 5.7 µM and 8.9 µM | Cc1cccc(-c2nnc(SCc3nc4ccccc4[nH]3)n2Cc2ccco2)c1
